Data on 12 compounds can be found in ChEMBL document CHEMBL4819043, “1,3-Benzodioxole-based fibrate derivatives as potential hypolipidemic and hepatoprotective agents” (2021).

Active and inactive are the calls of the source. No cut-off for these calls is given here.

The subject of assay [1] is Mus musculus. Nature of the assay: Hypolipidemic activity in KM mouse model of Triton WR 1339-induced hyperlipidemia assessed as reduction in serum TG level at 0.362 mmol/Kg, IG administered for 1 week and measured on day 7. Type of assay: functional, organism-based. The note with it: time 1.0 weeks.
Assay [2] relates to Mus musculus. Description: Hypolipidemic activity in KM mouse model of Triton WR 1339-induced hyperlipidemia assessed as reduction in serum TC level at 0.362 mmol/Kg, IG administered for 1 week and measured on day 7. The class given is functional, organism-based. To be noted: time 1.0 weeks.
For assay [3], the system named is Mus musculus. Description: Hypolipidemic activity in KM mouse model of Triton WR 1339-induced hyperlipidemia assessed as reduction in serum MDA level at 0.362 mmol/Kg, IG administered for 1 week and measured on day 7. Type of assay: functional, organism-based. To be noted: time 1.0 weeks.
The test system of assay [4] is Mus musculus. Nature of the assay: Hypolipidemic activity in mouse model of HFD-induced hyperlipidemia assessed as reduction in serum TG level at 13 mg/kg, IG. The class given is functional, organism-based. The gist of the method: (§1)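 Mice with high-fat-diet-induced hyperlipidemia, given 67 or 13 mg/kg intragastrically. Serum was assayed for TC, TG, HDL-C and LDL-C, for SOD, GSH-PX and MDA, for IL-6 and TNF-α, and for AST and ALT. Values were compared with the model group. n = 12 per group; mean ± SEM.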

The subject of assay [5] is Mus musculus. Description: Hypolipidemic activity in mouse model of HFD-induced hyperlipidemia assessed as reduction in serum LDL-C level at 13 mg/kg, IG. Type of assay: functional, organism-based. The gist of the method: as §1
In assay [6] the test system is Mus musculus. Description: Hypolipidemic activity in mouse model of HFD-induced hyperlipidemia assessed as reduction in serum TC level at 13 mg/kg, IG. Type of assay: functional, organism-based. In short, it runs like this:
as §1

Assay [7] deals with Mus musculus. Description: Antioxidant activity in mouse model of HFD-induced hyperlipidemia assessed as increase in GSH-PX level at 13 mg/kg, IG. The class given is functional, organism-based. In short, it runs like this: as §1
Assay [8] deals with Mus musculus. Description: Antioxidant activity in mouse model of HFD-induced hyperlipidemia assessed as decrease in MDA level at 13 mg/kg, IG. Type of assay: functional, organism-based. In short, it runs like this:
as §1

In assay [9] the test system is Mus musculus. Nature of the assay: Hepatoprotective activity against mouse model of HFD-induced hyperlipidemia assessed as decrease in AST level at 13 mg/kg, IG. Type of assay: functional, organism-based. In short, it runs like this: as §1
Assay [10] concerns Mus musculus. Nature of the assay: Hepatoprotective activity against mouse model of HFD-induced hyperlipidemia assessed as decrease in ALT level at 13 mg/kg, IG. The class given is functional, organism-based. In short, it runs like this: as §1
For assay [11], the system named is Mus musculus. Nature of the assay: Hypolipidemic activity in mouse model of HFD-induced hyperlipidemia assessed as reduction in number of lipid droplets in liver at 13 mg/kg, IG by oil red-O staining based assay. The class given is functional, organism-based. The gist of the method:
(§2)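 Livers from mice with high-fat-diet-induced hyperlipidemia, dosed intragastrically at 67 or 13 mg/kg. Liver sections were stained for lipid (oil red O; Sudan III with hematoxylin, 100×), and relative hepatic lipid accumulation was quantified. Mean of six independent experiments ± SEM, compared with the model group.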

Assay [12] deals with Mus musculus. Nature of the assay: Upregulation of PPAR-alpha expression in mouse model of HFD-induced hyperlipidemia at 13 mg/kg, IG by Western blot analysis. Type of assay: functional, organism-based. In short, it runs like this:
(§3)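 Hepatic PPAR-α expression measured in liver tissue of mice with high-fat-diet-induced hyperlipidemia, dosed intragastrically at 67 or 13 mg/kg. Compared with the model group. n = 6; mean ± SEM.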
A general note: Immunoblotting shows a protein as a band on a membrane.

In assay [13] the test system is Mus musculus. Description: Hypolipidemic activity in mouse model of HFD-induced hyperlipidemia assessed as increase in serum HDL-C level at 13 mg/kg, IG relative to control. The class given is functional. In short, it runs like this:
as §1

Assay [14] has as its system Mus musculus. Nature of the assay: Hypolipidemic activity in KM mouse model of Triton WR 1339-induced hyperlipidemia assessed as reduction in serum TG level at 0.121 mmol/Kg, IG administered for 1 week and measured on day 7 relative to control. The class given is functional. Also noted: scale not given: the % may be the effect or the level left. To be noted: time 1 weeks.

The subject of assay [15] is Mus musculus. Nature of the assay: Hypolipidemic activity in KM mouse model of Triton WR 1339-induced hyperlipidemia assessed as reduction in serum TG level at 0.362 mmol/Kg, IG administered for 1 week and measured on day 7 relative to control. Type of assay: functional. Also on record: scale not given: the % may be the effect or the level left. The note with it: time 1 weeks.

In assay [16] the test system is Mus musculus. Nature of the assay: Hypolipidemic activity in KM mouse model of Triton WR 1339-induced hyperlipidemia assessed as reduction in serum TG level at 1.086 mmol/Kg, IG administered for 1 week and measured on day 7 relative to control. Type of assay: functional. Also noted: scale not given: the % may be the effect or the level left. The note with it: time 1 weeks.

For assay [17], the system named is Mus musculus. Nature of the assay: Hypolipidemic activity in KM mouse model of Triton WR 1339-induced hyperlipidemia assessed as reduction in serum TC level at 0.121 mmol/Kg, IG administered for 1 week and measured on day 7 relative to control. To be noted: time 1 weeks. Type of assay: functional. Also noted: scale not given: the % may be the effect or the level left.

The subject of assay [18] is Mus musculus. Nature of the assay: Hypolipidemic activity in KM mouse model of Triton WR 1339-induced hyperlipidemia assessed as reduction in serum TC level at 0.362 mmol/Kg, IG administered for 1 week and measured on day 7 relative to control. Type of assay: functional. Also on record: scale not given: the % may be the effect or the level left. To be noted: time 1 weeks.

For assay [19], the system named is Mus musculus. Description: Hypolipidemic activity in KM mouse model of Triton WR 1339-induced hyperlipidemia assessed as reduction in serum TC level at 1.086 mmol/Kg, IG administered for 1 week and measured on day 7 relative to control. The note with it: time 1 weeks. The class given is functional. Also on record: scale not given: the % may be the effect or the level left.

Assay [20] has as its system Mus musculus. Description: Hypolipidemic activity in KM mouse model of Triton WR 1339-induced hyperlipidemia assessed as reduction in serum TG level administered IG for 1 week and measured on day 7. The class given is functional, organism-based. To be noted: time 1.0 weeks.
Assay [21] relates to Mus musculus. Description: Hypolipidemic activity in KM mouse model of Triton WR 1339-induced hyperlipidemia assessed as reduction in serum TC level administered IG for 1 week and measured on day 7 relative to control. To be noted: time 1.0 weeks. Type of assay: functional, organism-based.
Assay [22] concerns Mus musculus. Description: Hypolipidemic activity in mouse model of HFD-induced hyperlipidemia assessed as reduction in serum TG level at 67 mg/kg, IG. The class given is functional, organism-based. In short, it runs like this: as §1
Assay [23] relates to Mus musculus. Description: Hypolipidemic activity in mouse model of HFD-induced hyperlipidemia assessed as reduction in serum LDL-C level at 67 mg/kg, IG. The class given is functional, organism-based. In short, it runs like this: as §1
The test system of assay [24] is Mus musculus. Nature of the assay: Hypolipidemic activity in mouse model of HFD-induced hyperlipidemia assessed as reduction in serum TC level at 67 mg/kg, IG. Type of assay: functional, organism-based. The gist of the method: as §1
Assay [25] deals with Mus musculus. Nature of the assay: Antioxidant activity in mouse model of HFD-induced hyperlipidemia assessed as increase in SOD level at 67 mg/kg, IG. Type of assay: functional, organism-based. The gist of the method: as §1
The test system of assay [26] is Mus musculus. Nature of the assay: Antioxidant activity in mouse model of HFD-induced hyperlipidemia assessed as increase in GSH-PX level at 67 mg/kg, IG. The class given is functional, organism-based. In short, it runs like this: as §1
Assay [27] has as its system Mus musculus. Nature of the assay: Antioxidant activity in mouse model of HFD-induced hyperlipidemia assessed as decrease in MDA level at 67 mg/kg, IG. Type of assay: functional, organism-based. The gist of the method:
as §1

Assay [28] concerns Mus musculus. Description: Antiinflammatory activity against mouse model of HFD-induced hyperlipidemia assessed as decrease in TNF-alpha level at 67 mg/kg, IG. The class given is functional, organism-based. In short, it runs like this: as §1
For assay [29], the system named is Mus musculus. Description: Antiinflammatory activity against mouse model of HFD-induced hyperlipidemia assessed as decrease in IL-6 level at 67 mg/kg, IG. The class given is functional, organism-based. In short, it runs like this:
as §1

The subject of assay [30] is Mus musculus. Nature of the assay: Hepatoprotective activity against mouse model of HFD-induced hyperlipidemia assessed as decrease in AST level at 67 mg/kg, IG. The class given is functional, organism-based. In short, it runs like this:
as §1

Assay [31] concerns Mus musculus. Nature of the assay: Hepatoprotective activity against mouse model of HFD-induced hyperlipidemia assessed as decrease in ALT level at 67 mg/kg, IG. The class given is functional, organism-based. The gist of the method:
as §1

For assay [32], the system named is Mus musculus. Nature of the assay: Hypolipidemic activity in mouse model of HFD-induced hyperlipidemia assessed as reduction in number of lipid droplets in liver at 67 mg/kg, IG by oil red-O staining based assay. Type of assay: functional, organism-based. In short, it runs like this: as §2
Assay [33] concerns Mus musculus. Nature of the assay: Upregulation of PPAR-alpha expression in mouse model of HFD-induced hyperlipidemia at 67 mg/kg, IG by Western blot analysis. Type of assay: functional, organism-based. In short, it runs like this: as §3
The subject of assay [34] is Mus musculus. Nature of the assay: Hypolipidemic activity in mouse model of HFD-induced hyperlipidemia assessed as increase in serum HDL-C level at 67 mg/kg, IG relative to control. The class given is functional. In short, it runs like this: as §1

Take `CCOC(=O)CCCOc1ccc2c(c1)OCO2`: the outcome with Mus musculus [1] and with Mus musculus [2] was Active.

For the compound `CCOC(=O)CCCCOc1ccc2c(c1)OCO2`, the result with Mus musculus [2] was Active.

In the case of `O=C(CCCCOc1ccc2c(c1)OCO2)Oc1ccc2c(c1)OCO2`, the outcome with Mus musculus [1], in the assay on Mus musculus [2] and with Mus musculus [3] was Active.

In the case of `O=C(O)CCCCOc1ccc2c(c1)OCO2`, the outcome with Mus musculus [1] and with Mus musculus [2] was Active.

For `CC(C)OC(=O)C(C)(C)Oc1ccc(C(=O)c2ccc(Cl)cc2)cc1` [FENOFIBRATE], the result in the assay with Mus musculus [4], with Mus musculus [5], with Mus musculus [7], in the assay with Mus musculus [11] and in the assay on Mus musculus [12] was Active. Further, the outcome in the assay with Mus musculus [6], in the assay on Mus musculus [8], with Mus musculus [9] and with Mus musculus [10] was inactive. For the same compound, the Activity with Mus musculus [13] is reported as 20%.

On to `O=C(COc1ccc2c(c1)OCO2)Oc1ccc2c(c1)OCO2`, for which the result with Mus musculus [1] and in the assay with Mus musculus [2] was Active.

As to `CCOC(=O)COc1ccc2c(c1)OCO2`, the result in the assay on Mus musculus [2] was Active.

With `O=C(CCCCCOc1ccc2c(c1)OCO2)Oc1ccc2c(c1)OCO2`, the result in the assay on Mus musculus [1], with Mus musculus [2], in the assay with Mus musculus [3], in the assay on Mus musculus [22], in the assay with Mus musculus [23] and in the assay with Mus musculus [24] was Active. Further, the outcome in the assay on Mus musculus [25], in the assay with Mus musculus [26], with Mus musculus [27], in the assay with Mus musculus [28], with Mus musculus [29] and with Mus musculus [30] was Active. The result with Mus musculus [31], in the assay on Mus musculus [32] and with Mus musculus [33] was Active. Further, the Activity stood at 10.4% in the assay on Mus musculus [14]; 68.8% in the assay on Mus musculus [15]; 74.1% in the assay with Mus musculus [16]; 14.3% in the assay with Mus musculus [17]; 67.3% with Mus musculus [18]; 70.1% in the assay with Mus musculus [19]. In addition, the Activity result was “Dose-Dependent Effect” in the assay on Mus musculus [20], “Dose-Dependent Effect” in the assay with Mus musculus [21] and 15% in the assay on Mus musculus [34].

Turning to `O=C(CCCOc1ccc2c(c1)OCO2)Oc1ccc2c(c1)OCO2`, the outcome in the assay on Mus musculus [1] and in the assay on Mus musculus [2] was Active.

Consider `O=C(O)COc1ccc2c(c1)OCO2`, for which the result with Mus musculus [1] was Active.

As for `CCOC(=O)CCCCCOc1ccc2c(c1)OCO2`, the outcome in the assay on Mus musculus [1] and in the assay with Mus musculus [2] was Active.

Take `O=C(O)CCCCCOc1ccc2c(c1)OCO2`: the result with Mus musculus [1] and in the assay with Mus musculus [2] was Active.
